Measured values gathered from unrelated publications.
Compare with care: the assays were run in different laboratories.
Oprd1: Delta-type opioid receptor (Oprd1, Rattus norvegicus, UniProt P33533)
CTSB: Cathepsin B (CTSB, Homo sapiens, UniProt P07858)

For `CN1CCN(c2ccc(Nc3nccc(-c4cccc([N+](=O)[O-])c4)n3)cc2C(F)(F)F)CC1`, the remaining signal was 93% (Cyclin-dependent kinase 2 homolog (CRK2, Plasmodium falciparum, UniProt P61075); cell-free assay; 10 µM).
The inhibition of `N#Cc1ccc(NCCNCC(=O)N2N=CCC2C#N)nc1` (stereo not shown) is reported as 87% (Dipeptidyl peptidase 9 (DPP9, Homo sapiens, UniProt Q86TI2); enzyme activity, inhibitor; 10 µM).
`Nc1ncc(-c2nc(N3CCOCC3)nc(N3CCOCC3)n2)c(C(F)F)n1` gave a remaining binding of 88% (Mitogen-activated protein kinase 6 (MAPK6, Homo sapiens, UniProt Q16659); binding, competition with immobilised ligand; 10 µM).
`C#Cc1n[nH]c2c(-c3cn([C@@H](C)c4ccccc4)c(=O)[nH]c3=O)cc(F)cc12` has an inhibition of 2% (Tyrosine-protein kinase ZAP-70 (ZAP70, Homo sapiens, UniProt P43403); enzyme activity, inhibitor; 0.1 µM).
`CC[C@@H](C)[C@@H]1CN([C@@H](CC2CCCCC2)CN2CCC[C@H]2CN2CCNC[C@@H]2CO)CCN1CCc1ccc(Cl)c(Cl)c1` has a remaining binding of 94% (Oprd1; ligand displacement, radioligand; 0.5 µM, 2 h, pH 7.5, cell membranes).
The remaining binding of `COc1ncccc1-c1cnn2ccc(N3CCN(C(=O)OC(C)C)CC3)nc12` is reported as 80% (Mitogen-activated protein kinase kinase kinase kinase 1 (MAP4K1, Homo sapiens, UniProt Q92918); binding, competition with immobilised ligand; 1 µM).
`CCOC(=O)c1ccc(OC(=O)CCCCCNC(=N)N)cc1` gave an inhibition of 0% (CTSB; enzyme activity, inhibitor; 10 µM).
For `Cc1nn(C)cc1-c1nc2c(N3CCN(Cc4ccc(Cl)cc4)CC3)c(Cl)cnc2[nH]1`, the remaining binding was 94% (Myosin light chain kinase family member 4 (MYLK4, Homo sapiens, UniProt Q86YV6); binding, competition with immobilised ligand; 1 µM).
For `CCCC[C@H]1CNCCN1C[C@@H]1CCCN1C[C@@H](Cc1ccc2ccccc2c1)N1CCN(CCC23CC4CC(CC(C4)C2)C3)[C@H]([C@@H](C)O)C1`, the remaining binding was 87.3% (Oprd1; ligand displacement, radioligand; 0.5 µM, 2 h, pH 7.5, cell membranes).
`CN(C(=O)[C@H](Cc1ccccc1)NC(=O)[C@@H](NC(=O)OCc1ccccc1)C(C)(C)C)N(C#N)CCC(N)=O` gave a kon of 7020 M⁻¹ s⁻¹ (CTSB; enzyme activity, inhibitor).
For `C#Cc1n[nH]c2c(-c3cn(C(C)c4ccccn4)c(=O)[nH]c3=O)cc(F)cc12` (stereo not shown), the inhibition was -13.7% (Cyclin-dependent kinase 2, with cyclin E1 (CDK2, Homo sapiens, UniProt P24941); enzyme activity, inhibitor; 1 µM).
For `OC[C@H]1CNCCN1C[C@@H]1CCCN1C[C@H](CC1CCCCC1)N1CCN(CCC23CC4CC(CC(C4)C2)C3)[C@H](Cc2ccc(O)cc2)C1`, the remaining binding was 96.1% (Oprd1; ligand displacement, radioligand; 0.5 µM, 2 h, pH 7.5, cell membranes).
The remaining activity of `COc1cc(Cl)c(C(=O)N[C@@H](CN[C@H]2CC[C@@H](N)CC2)Cc2ccc(C#N)cc2)cc1-c1ccc(CN[C@H](C)c2ccc(C)cc2)o1` is reported as 107% (MAP kinase-activated protein kinase 3 (MAPKAPK3, Homo sapiens, UniProt Q16644); enzyme activity, inhibitor; 1 µM).
With `OC[C@H]1CNCCN1C[C@@H]1CCCN1C[C@H](CC1CCCCC1)N1CCN(CCc2ccc(Cl)c(Cl)c2)[C@H](Cc2ccc(O)cc2)C1` the remaining binding was 88% (Oprd1; ligand displacement, radioligand; 0.5 µM, 2 h, pH 7.5, cell membranes).
`CN(C)C(=O)COC(=O)Cc1ccc(OC(=O)c2ccc(NC(=N)N)cc2)cc1` gave an inhibition of 0% (Ubiquitin carboxyl-terminal hydrolase 14 (USP14, Homo sapiens, UniProt P54578); enzyme activity, inhibitor; 10 µM).
`CCN(CC)CCCC[C@H](NC(=O)[C@H](CC(C)C)NC(=O)[C@H](C)NC(=O)[C@H](Cc1ccccc1)NC(=O)c1ccc(C(C)(C)C)cc1)C(=O)N[C@@H](CO)C(=O)OC` gave a ΔTm of 0.08 °C (Bromodomain-containing protein 7 (BRD7, Homo sapiens, UniProt Q9NPI1); thermal stability, DSF; 25 µM).
